Test results: PMC8354861 (Bioorganic & Medicinal Chemistry, 2021)
In brackets after ≈: the same amount, converted by molar mass. Like-named read-outs stand apart in the source and are kept apart here.

Assays:
SARS-CoV-2 = assay: Antiviral activity against SARS-CoV-2 in Vero E6 cells; format: cell-based
[1] = Stability in simulated intestinal fluid; format: in vitro ADME; conditions: SIF with pancreatin
Procedure, shortened: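 Simulated intestinal fluid was made to the USP recipe: KH2PO4, 0.2 M NaOH and 10 g/L pancreatin, adjusted to pH 6.8. Test compound stock (2 μM in DMF) was diluted into the fluid and incubated at 37 °C for up to 24 h, sampled at 0, 1, 2, 3, 4, 6 and 24 h. Reactions were stopped with ice-cold acetonitrile, centrifuged, and supernatants analysed by HPLC.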

ICR mice = assay: Acute toxicity study in ICR mice; format: in vivo
Procedure, shortened: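 Male ICR mice (28–36 g), 15 animals randomised into five groups of three, fasted 16 h. Each group received one oral gavage dose of test compound at 50, 100, 200, 500 or 1000 mg/kg in 5% DMSO, 5% Solution Hs15 and 90% saline. Mortality was recorded over 7 days; body weight, organ weight and tissue histology were assessed after sacrifice.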

[2] = rats; cited from earlier work
[3] = dogs; cited from earlier work
[4] = cynomolgus monkeys; cited from earlier work
physchem = conditions: pH 6

For `N#C[C@@]1(c2cc(F)c3c(N)ncnn23)O[C@H](CO)[C@@H](O)[C@H]1O` [Compound 1c, (2R,3R,4S,5R)-2-(4-amino-5-fluoropyrrolo[2,1-f][1,2,4]triazin-7-yl)-3,4-dihydroxy-5-(hydroxymethyl)tetrahydrofuran-2-carbonitrile], the “anti-SARS-CoV-2 activity (in words)” value (SARS-CoV-2) was “able to inhibit the viral replication” and the “anti-SARS-CoV-2 activity (in words)” value (SARS-CoV-2; listed as 3c) was “moderate anti-SARS-CoV-2 activity”.

For `CC(C)C(=O)O[C@H]1[C@@H](O)[C@](C#N)(c2ccc3c(N)ncnn23)O[C@@H]1CO` [Compound 5a, (2R,3S,4R,5R)-5-(4-aminopyrrolo[2,1-f][1,2,4]triazin-7-yl)-5-cyano-4-hydroxy-2-(hydroxymethyl)tetrahydrofuran-3-yl isobutyrate], the “stability in SIF (in words)” value [1] was “good stability”.

For `N#C[C@@]1(c2cc(Cl)c3c(N)ncnn23)O[C@H](CO)[C@@H](O)[C@H]1O` [Compound 1a, (2R,3R,4S,5R)-2-(4-amino-5-chloropyrrolo[2,1-f][1,2,4]triazin-7-yl)-3,4-dihydroxy-5-(hydroxymethyl)tetrahydrofuran-2-carbonitrile], the “anti-SARS-CoV-2 activity (in words)” value (SARS-CoV-2) was “loss of the anti-SARS-CoV-2 activity”.

For `CC(C)C(=O)OC[C@H]1O[C@@](C#N)(c2ccc3c(N)ncnn23)[C@H](O)[C@@H]1O` [Compound 5c, ((2R,3S,4R,5R)-5-(4-aminopyrrolo[2,1-f][1,2,4]triazin-7-yl)-5-cyano-3,4-dihydroxytetrahydrofuran-2-yl)methyl isobutyrate], the “well tolerated oral dosage” value (ICR mice; single oral dose) was “up to 1000 mg/kg”, the mortality (ICR mice; single oral gavage 50-1000 mg/kg, 7-day observation period) was “No mortality” and the “changes in body weight, organ weight, or tissue histology” value (ICR mice; single oral gavage 50-1000 mg/kg, after sacrifice) was “No significant changes”.

In the case of “(3R,4S,5R)-2-(4-aminopyrrolo[2,1-f][1,2,4]triazin-7-yl)-2-cyclopropyl-5-(hydroxymethyl)tetrahydrofuran-3,4-diol [Compound 2d]”, the Inhibition rate (SARS-CoV-2; at 5 µM) is reported as less than 10%.

With `OC[C@H]1O[C@@H](c2ccc3c(NO)ncnn23)[C@H](O)[C@@H]1O` [Compound 3b, (2S,3R,4S,5R)-2-(4-(hydroxyamino)pyrrolo[2,1-f][1,2,4]triazin-7-yl)-5-(hydroxymethyl)tetrahydrofuran-3,4-diol] the “anti-SARS-CoV-2 activity (in words)” value (SARS-CoV-2) was “did not show any antiviral activity”.

For `N#Cc1cc([C@]2(C#N)O[C@H](CO)[C@@H](O)[C@H]2O)n2ncnc(N)c12` [Compound 1d, 4-amino-7-((2R,3R,4S,5R)-2-cyano-3,4-dihydroxy-5-(hydroxymethyl)tetrahydrofuran-2-yl)pyrrolo[2,1-f][1,2,4]triazine-5-carbonitrile], the “anti-SARS-CoV-2 activity (in words)” value (SARS-CoV-2) was “loss of the anti-SARS-CoV-2 activity”.

In the case of `N#C[C@@]1(c2ccc3c(N)ncnn23)O[C@H](CO)[C@@H](O)[C@H]1O` [GS-441524], the “F (oral bioavailability)” value [2] is given as 33%, the “F (oral bioavailability)” value [3] is given as 85% and the “F (oral bioavailability)” value [4] is given as 8.3%. For the same compound, the solubility (physchem) was 105 µg/mL (≈ 360 µM).

In the case of `CCC(CC)COC(=O)[C@H](C)N[P@](=O)(OC[C@H]1O[C@@](C#N)(c2cc(F)c3c(N)ncnn23)[C@H](O)[C@@H]1O)Oc1ccccc1` [Compound 7, 2-ethylbutyl ((S)-(((2R,3S,4R,5R)-5-(4-amino-5-fluoropyrrolo[2,1-f][1,2,4]triazin-7-yl)-5-cyano-3,4-dihydroxytetrahydrofuran-2-yl)methoxy)(phenoxy)phosphoryl)-L-alaninate], the “anti-SARS-CoV-2 activity (in words)” value (SARS-CoV-2) is reported as “reduced activity”.
